Among the data in ChEMBL document CHEMBL1141109, “Synthesis of an estrogen receptor beta-selective radioligand: 5-[18F]fluoro-(2R,3S)-2,3-bis(4-hydroxyphenyl)pentanenitrile and comparison of in vivo distribution with 16alpha-[18F]fluoro-17beta-estradiol” (J Med Chem, 2005) are Biodistribution values, retold here.

Data set [1] is described as follows: Biodistribution of [18F]FES in alpha estrogen receptor knock out mouse liver after 2 h; (n=3). Type of data set: ADME, organism-based. To be noted: in vivo. In outline:
(§1)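 Female αERKO mice were rested 48 h after shipping and fed estrogen-free chow. They were staged by daily vaginal smears and studied in diestrus. Each received 13 µCi [18F]FES in 100 µL 10% ethanol/saline and was sacrificed at 30 min, 1 h or 2 h (n = 3 per time). Tissue uptake is given as %ID/g ± SD.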

A short description of data set [2]: Biodistribution of [18F]-FES in alpha estrogen receptor knock out mouse liver after 1 h; (n=3). Type of data set: ADME, organism-based. To be noted: in vivo. Put shortly: as §1
Data set [3] in a line: Biodistribution of [18F]FES in alpha estrogen receptor knock out mouse brain after 30 min; (n=3). Type of data set: ADME, organism-based. The following applies: in vivo, 0.5 h. In outline: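 Female αERKO mice rested 48 h after shipping and fed estrogen-free chow. Estrous stage was checked by daily vaginal smears, and mice were used in diestrus. Each received 13 µCi [18F]FES in 100 µL 10% ethanol/saline. Animals were sacrificed at 30 min, 1 h or 2 h (n = 3 each). Tissue uptake is reported as %ID/g ± SD.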

The nature of data set [4]: Biodistribution of [18F]FES in alpha estrogen receptor knock out mouse muscle after 2 h; (n=3). Type of data set: ADME, organism-based, Muscle tissue. The following applies: in vivo. In outline:
as §1

Data set [5] is described as follows: Biodistribution of [18F]FEDPN in rat heart after 30 min when given in tail vein; (n=5). Type of data set: ADME, organism-based. The following applies: in vivo, iv, 0.5 h. In outline:
(§2)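 Immature female Sprague–Dawley rats (<25 days old) under isoflurane/O2 got 20 µCi tracer in 150 µL 20% ethanol/saline by tail vein. […] Rats were killed at 30 min, 1 h or 2 h. Organs were blotted, weighed and gamma-counted against an injectate standard. Data are %ID/g ± SD, five rats per point.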

A short description of data set [6]: Biodistribution of [18F]FEDPN in alpha estrogen receptor knock out mouse liver after 2 h; (n=3). To be noted: in vivo. Type of data set: ADME, organism-based. In outline: (§3)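 ERKO female mice (αERKO or βERKO), rested 48 h after shipping, placed on estrogen-free chow, and staged by daily vaginal smears. Injected in a nonestrous stage with 11 µCi [18F]FEDPN in 130 µL of 10% ethanol/saline. Killed at 30 min, 1 h or 2 h. Organs counted and reported as %ID/g ± SD, three animals per point.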

A short description of data set [7]: Biodistribution of [18F]FEDPN in alpha estrogen receptor knock out mouse blood after 2 h; (n=3). The following applies: in vivo. Type of data set: ADME, organism-based. Put shortly:
as §3

Data set [8] can be described thus: Biodistribution of [18F]FEDPN in alpha estrogen receptor knock out mouse muscle after 30 min; (n=3). Type of data set: ADME, organism-based, Muscle tissue. The following applies: in vivo, 0.5 h. Put shortly:
(§4)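 αERKO and βERKO mice, staged by daily vaginal smears and kept on estrogen-free chow, were studied in a nonestrous stage. Each mouse received 11 μCi of tracer in 130 μL of 10% ethanol/saline. Mice were killed at 30 min, 1 h or 2 h (n = 3 each). Organs were removed, blotted, weighed and gamma-counted against an injectate standard. Uptake is given as %ID/g ± SD.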

Data set [9] is described as follows: Biodistribution of [18F]FEDPN in alpha estrogen receptor knock out mouse kidney after 1 h; (n=3). Type of data set: ADME, organism-based. The following applies: in vivo. In outline: as §3
Data set [10] is described as follows: Biodistribution of [18F]FEDPN in rat bone after 1 h block when given in tail vein; (n=5). Type of data set: ADME, organism-based, Bone element. To be noted: in vivo, iv. In outline: as §2
Data set [11] in a line: Biodistribution of [18F]FEDPN in beta estrogen receptor knock out mouse brain after 1 h; (n=3). Type of data set: ADME, organism-based. The following applies: in vivo. In outline:
as §4

Data set [12] in a line: Biodistribution of [18F]-FEDPN in beta estrogen receptor knock out mouse thymus after 30 min; (n=3). Type of data set: ADME, organism-based. The following applies: in vivo, 0.5 h. Put shortly: as §3

In the case of `C[C@]12CC[C@@H]3c4ccc(O)cc4CC[C@H]3[C@@H]1C[C@@H](F)[C@@H]2O` [FLUOROESTRADIOL], the Biodistribution in data set [1] was 3.67 %ID/g; in [2] it was 5.24 %ID/g; in data set [3] it was 0.41 %ID/g; in data set [4] it was 0.11 %ID/g.
With `N#C[C@H](c1ccc(O)cc1)[C@@H](CCF)c1ccc(O)cc1`, the Biodistribution amounted to 0.49 %ID/g in [5]; 1.93 %ID/g in data set [6]; 0.23 %ID/g in data set [7]; 1.21 %ID/g in data set [8]; 2.97 %ID/g in data set [9]; 1.82 %ID/g in [10]. Also, the Biodistribution is on record as 0.47 %ID/g in data set [11] and 1.2 %ID/g in data set [12].
